ChEMBL document CHEMBL5653605, “Reduced VEGF production, angiogenesis, and vascular regrowth contribute to the antitumor properties of dual mTORC1/mTORC2 inhibitors” (Cancer Res, 2011)
Active and inactive are the calls of the source.

How the values were obtained:
mTORC2 = mTORC2 (Homo sapiens, UniProt P42345); experiment: Competitive inhibition of mTORC2 immunoprecipitated from human HeLa cells using His-tagged 4E-BP1 as substrate incubated for 30 mins in presence of ATP by chemiluminescence based ELISA
In short: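 Native mTORC1 or mTORC2 complex immunoprecipitated from HeLa lysates; kinase reaction run at 1 mM ATP.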

[1] = target: T1, Serine/threonine-protein kinase mTOR (Homo sapiens, UniProt P42345); experiment: Inhibition of mTOR (unknown origin)
[2] = target: Phosphatidylinositol 4,5-bisphosphate 3-kinase catalytic subunit alpha isoform (Homo sapiens, UniProt P42336); experiment: Inhibition of PI3Kalpha (unknown origin) in presence of ATP by HTRF assay
[3] = target: RAC-alpha serine/threonine-protein kinase (Homo sapiens) (UniProt P31749); experiment: Inhibition of AKT phosphorylation at Ser 473 site in serum deprived/insulin stimulated human OVCAR-3 cells harboring PTEN and wild type PI3K preincubated for 2 hrs followed by insulin stimulation and measured immediately by Western blot analysis; assay type: cell-based; settings: dose 0.001-10 µM
[4] = target: Eukaryotic translation initiation factor 4E-binding protein 1 (Homo sapiens) (UniProt Q13541); experiment: Inhibition of 4E-BP1 phosphorylation at Ser 37/46 residues in serum deprived/insulin stimulated human OVCAR-3 cells harboring PTEN and wild type PI3K preincubated for 2 hrs followed by insulin stimulation and measured immediately by Western blot analysis; assay type: cell-based; settings: dose 0.001-10 µM
OVCAR-3 [5] = experiment: (§1) Inhibition of S6K phosphorylation at 235/236 residues in serum deprived/insulin stimulated human OVCAR-3 cells harboring PTEN and wild type PI3K at 0.001 to 10 uM preincubated for 2 hrs followed by insulin stimulation and measured immediately by Western blot analysis; assay type: cell-based; settings: dose 0.001-10 µM
OVCAR-3 [6] = experiment: as §1, with “S6K” for “S6K phosphorylation”, “PI3K assessed as inhibition of s6 substrate phosphorylation at […] residue” for “PI3K”; assay type: cell-based; settings: dose 0.001-10 µM
[7] = Drug concentration in nu/nu CD-1 mouse plasma xenografted with human GEO cells at 75 mg/kg administered for 14 days and measured 1 hr post last dose; assay type: ADME, organism-based
GEO = experiment: Antitumor activity against human GEO cells xenografted in nu/nu CD-1 mouse assessed as slower tumor growth at 75 mg/kg administered twice a day for 14 days and measured twice weekly; assay type: functional, organism-based; settings: time 14.0 day
Mus musculus [8] = experiment: In vivo inhibition of AKT phosphorylation in RIP-Tag2 mouse with pancreatic islet cell carcinoma 75 mg/kg, po bid administered via gavage and measured after 7 days by immunohistochemistry; assay type: functional, organism-based; settings: time 7.0 day
In short: (§2)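 RIP-Tag2 mice aged 9–10 weeks dosed 75 mg/kg BID by gavage for 7 days, vehicle Labrifil or water; perfusion fixation, 60–80 µm tumor sections immunostained for phospho-4E-BP1, phospho-Akt or phospho-S6K with CD31; fluorescence/confocal imaging; 3–8 mice per group.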

Mus musculus [9] = experiment: In vivo inhibition of 4E-BP1 phosphorylation in RIP-Tag2 mouse with pancreatic islet cell carcinoma 75 mg/kg, po bid administered via gavage and measured after 7 days by immunohistochemistry; assay type: functional, organism-based; settings: time 7.0 day; in short: as §2
Mus musculus [10] = experiment: In vivo inhibition of S6K phosphorylation in RIP-Tag2 mouse with pancreatic islet cell carcinoma 75 mg/kg, po bid administered via gavage and measured after 7 days by immunohistochemistry; assay type: functional, organism-based; settings: time 7.0 day; in short: as §2
[11] = test system: Pancreatic islet cell carcinoma; experiment: (§3) Antitumor activity against pancreatic islet cell carcinoma in RIP-Tag2 mouse assessed as reduction in VEGF production by measuring reduction in fluorescence in entire tumor at 75 mg/kg, po bid administered via gavage and measured after 1 day by immunohistochemical staining based confocal microscopic analysis relative to control; assay type: functional; parameters: scale not given: the % may be the effect or the level left
In short: (§4)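 Treatment began in RIP-Tag2 mice at 9–10 weeks: 75 mg/kg gavage BID for 1, 4 or 7 days, or 20 mg/kg ip QD for 7 days; vehicle Labrifil or water. Tissue fixed by vascular perfusion and 60–80 µm sections stained for VEGF with CD31. VEGF fluorescence intensity measured over whole tumor, tumor cells, or tumor vessels. 3–8 mice/group; ANOVA, Fisher PLSD.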

[12] = test system: Pancreatic islet cell carcinoma; experiment: as §3, with “4 days” for “1 day”; assay type: functional; parameters: scale not given: the % may be the effect or the level left; settings: time 4 day; in short: as §4
[13] = test system: Pancreatic islet cell carcinoma; experiment: Antitumor activity against pancreatic islet cell carcinoma in RIP-Tag2 mouse assessed as reduction in VEGF production by measuring reduction in tumor vessels associated fluorescence intensity at 75 mg/kg, po bid administered via gavage and measured after 1 to 7 days by immunohistochemical staining based confocal microscopic analysis relative to control; assay type: functional; parameters: scale not given: the % may be the effect or the level left; settings: time 1-7 day; in short: as §4
[14] = test system: Pancreatic islet cell carcinoma; experiment: Antivascular activity against pancreatic islet cell carcinoma in RIP-Tag2 mouse assessed as appearance of empty basement membrane sleeves at 75 mg/kg, po bid administered via gavage and measured after 7 days by immunohistochemical staining based fluorescence microscopic analysis; assay type: functional, organism-based; settings: time 7.0 day
In short: (§5)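 For 7 days, RIP-Tag2 mice, 9–10 weeks old, received 75 mg/kg gavage BID, 200 mg/kg gavage QD, or 20 mg/kg ip QD. Perfusion-fixed tumors cut at 60–80 µm and stained for CD31 and type IV collagen basement membrane. Vessel area density from fluorescence images with threshold 30–50; sprouts and empty basement membrane sleeves examined by confocal microscopy. 3–8 mice/group; ANOVA, Fisher PLSD.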

[15] = test system: Pancreatic islet cell carcinoma; experiment: Antivascular activity against pancreatic islet cell carcinoma in RIP-Tag2 mouse assessed as reduction in vascular sprouts at 75 mg/kg, po bid administered via gavage and measured after 7 days by immunohistochemical staining based fluorescence microscopic analysis relative to control; assay type: functional; parameters: scale not given: the % may be the effect or the level left; settings: time 7 day; in short: as §5
[16] = test system: Pancreatic islet cell carcinoma; experiment: Antivascular activity in pancreatic islet cell carcinoma in RIP-Tag2 mouse assessed as reduction in intratumoral hemorrhage by measuring reduction in TER-119 immunoreactivity at 75 mg/kg, po bid pretreated with OSI-930 for 7 days at 200 mg/kg, po followed by compound administration and measured after 4 days by confocal microscopic analysis relative to control; assay type: functional; parameters: scale not given: the % may be the effect or the level left; settings: time 4 day
In short: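 Regrowth design in 10-week-old RIP-Tag2 mice: OSI-930 200 mg/kg gavage QD for 7 days, then 4 days of vehicle, 75 mg/kg gavage BID, or 20 mg/kg ip QD; controls received vehicle for 11 days. Perfusion-fixed sections stained for CD31 for vessel density or for the erythrocyte marker TER-119, quantified by confocal microscopy. 3–8 mice/group; ANOVA, Fisher PLSD.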

[17] = test system: Pancreatic islet cell carcinoma; experiment: Additive antitumor activity in pancreatic islet cell carcinoma in RIP-Tag2 mouse assessed as reduction in proliferation by measuring reduction in phospho-histone H3 level at 100 mg/kg, po bid administered via gavage for 4 days in presence of OSI-930 by immunohistochemistry analysis; assay type: functional, organism-based; settings: time 4.0 day
[18] = target: T1, Serine/threonine-protein kinase mTOR; experiment: Inhibition of mTOR (unknown origin) assessed as reduction in 4E-BP1 phosphorylation by cell based assay
[19] = target: Epidermal growth factor receptor (Homo sapiens, UniProt P00533); experiment: Inhibition of EGFR phosphorylation (unknown origin) by cell based assay
[20] = target: Proto-oncogene tyrosine-protein kinase Src (Homo sapiens, UniProt P12931); experiment: Inhibition of SRC (unknown origin) assessed as reduction in phosphorylated FAK level by cell based assay
[21] = Inhibition of MAPK (unknown origin) signaling axis assessed as reduction in phosphorylated ERK1/2 level by cell based assay; settings: Homo sapiens
[22] = target: Phosphatidylinositol 4,5-bisphosphate 3-kinase catalytic subunit delta isoform (Homo sapiens) (UniProt O00329); experiment: Inhibition of PI3Kdelta (unknown origin) at 3 uM by Ambit Kinomescan assay relative to control
[23] = target: Dual specificity mitogen-activated protein kinase kinase 2 (Homo sapiens) (UniProt P36507); experiment: Inhibition of MEK2 (unknown origin)
Dual specificity mitogen-activated protein kinase kinase 2 (Homo sapiens), sequence (P36507 whole entry): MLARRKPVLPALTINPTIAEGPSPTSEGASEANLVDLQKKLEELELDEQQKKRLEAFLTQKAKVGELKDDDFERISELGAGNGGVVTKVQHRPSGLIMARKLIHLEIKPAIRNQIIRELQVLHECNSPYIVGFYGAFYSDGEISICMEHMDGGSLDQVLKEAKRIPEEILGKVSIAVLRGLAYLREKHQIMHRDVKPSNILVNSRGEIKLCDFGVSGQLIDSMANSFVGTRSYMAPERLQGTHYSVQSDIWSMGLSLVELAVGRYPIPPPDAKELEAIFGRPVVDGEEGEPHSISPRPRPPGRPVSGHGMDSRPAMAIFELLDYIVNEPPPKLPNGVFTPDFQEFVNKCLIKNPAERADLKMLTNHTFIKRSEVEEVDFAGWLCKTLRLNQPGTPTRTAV

Proto-oncogene tyrosine-protein kinase Src, sequence (P12931 2-536 limits assumed): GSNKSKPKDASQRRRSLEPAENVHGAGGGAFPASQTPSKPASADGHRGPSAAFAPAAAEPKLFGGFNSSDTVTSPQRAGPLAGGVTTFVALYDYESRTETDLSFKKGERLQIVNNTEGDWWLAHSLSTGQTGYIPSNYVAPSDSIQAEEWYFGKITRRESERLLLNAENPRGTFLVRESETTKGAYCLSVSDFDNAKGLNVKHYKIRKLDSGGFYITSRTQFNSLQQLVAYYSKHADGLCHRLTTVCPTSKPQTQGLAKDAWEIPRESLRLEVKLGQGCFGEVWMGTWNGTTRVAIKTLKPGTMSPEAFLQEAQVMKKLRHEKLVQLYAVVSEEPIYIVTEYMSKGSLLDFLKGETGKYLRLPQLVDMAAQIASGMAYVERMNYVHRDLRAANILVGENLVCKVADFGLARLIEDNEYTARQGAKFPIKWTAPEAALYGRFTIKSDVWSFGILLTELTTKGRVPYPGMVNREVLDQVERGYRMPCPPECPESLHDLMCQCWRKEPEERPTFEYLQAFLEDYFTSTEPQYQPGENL
Epidermal growth factor receptor, sequence (P00533 whole entry): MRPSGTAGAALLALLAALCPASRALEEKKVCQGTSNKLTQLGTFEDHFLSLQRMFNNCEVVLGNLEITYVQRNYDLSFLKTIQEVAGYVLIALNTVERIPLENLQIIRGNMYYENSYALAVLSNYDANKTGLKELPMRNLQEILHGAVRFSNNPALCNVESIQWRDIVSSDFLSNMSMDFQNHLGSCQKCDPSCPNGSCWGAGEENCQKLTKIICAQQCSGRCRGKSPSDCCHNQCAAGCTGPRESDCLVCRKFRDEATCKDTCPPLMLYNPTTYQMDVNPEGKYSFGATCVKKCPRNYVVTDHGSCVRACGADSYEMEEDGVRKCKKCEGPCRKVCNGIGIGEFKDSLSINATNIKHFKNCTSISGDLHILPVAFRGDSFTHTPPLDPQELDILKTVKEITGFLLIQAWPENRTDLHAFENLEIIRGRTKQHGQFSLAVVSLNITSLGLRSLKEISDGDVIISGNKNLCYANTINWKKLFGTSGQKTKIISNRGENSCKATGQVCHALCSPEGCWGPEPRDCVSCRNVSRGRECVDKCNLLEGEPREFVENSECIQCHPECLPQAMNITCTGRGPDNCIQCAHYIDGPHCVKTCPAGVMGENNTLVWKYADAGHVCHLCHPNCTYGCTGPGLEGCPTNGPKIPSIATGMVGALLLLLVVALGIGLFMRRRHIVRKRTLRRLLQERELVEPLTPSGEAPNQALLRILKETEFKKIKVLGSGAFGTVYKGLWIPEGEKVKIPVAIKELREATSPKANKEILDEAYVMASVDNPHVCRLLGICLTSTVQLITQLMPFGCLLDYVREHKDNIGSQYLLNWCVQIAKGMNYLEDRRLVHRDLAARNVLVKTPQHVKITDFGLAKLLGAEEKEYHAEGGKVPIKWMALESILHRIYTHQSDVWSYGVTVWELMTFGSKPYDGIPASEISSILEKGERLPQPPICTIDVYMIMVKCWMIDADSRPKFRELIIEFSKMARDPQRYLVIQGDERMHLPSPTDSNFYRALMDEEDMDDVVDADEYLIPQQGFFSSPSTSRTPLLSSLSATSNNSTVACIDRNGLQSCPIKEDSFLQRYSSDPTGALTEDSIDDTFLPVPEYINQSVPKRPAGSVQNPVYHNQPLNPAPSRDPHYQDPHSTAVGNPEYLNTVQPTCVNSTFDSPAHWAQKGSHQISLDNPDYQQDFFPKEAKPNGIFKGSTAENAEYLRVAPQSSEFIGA
Phosphatidylinositol 4,5-bisphosphate 3-kinase catalytic subunit delta isoform (Homo sapiens), sequence (O00329 whole entry, canonical isoform): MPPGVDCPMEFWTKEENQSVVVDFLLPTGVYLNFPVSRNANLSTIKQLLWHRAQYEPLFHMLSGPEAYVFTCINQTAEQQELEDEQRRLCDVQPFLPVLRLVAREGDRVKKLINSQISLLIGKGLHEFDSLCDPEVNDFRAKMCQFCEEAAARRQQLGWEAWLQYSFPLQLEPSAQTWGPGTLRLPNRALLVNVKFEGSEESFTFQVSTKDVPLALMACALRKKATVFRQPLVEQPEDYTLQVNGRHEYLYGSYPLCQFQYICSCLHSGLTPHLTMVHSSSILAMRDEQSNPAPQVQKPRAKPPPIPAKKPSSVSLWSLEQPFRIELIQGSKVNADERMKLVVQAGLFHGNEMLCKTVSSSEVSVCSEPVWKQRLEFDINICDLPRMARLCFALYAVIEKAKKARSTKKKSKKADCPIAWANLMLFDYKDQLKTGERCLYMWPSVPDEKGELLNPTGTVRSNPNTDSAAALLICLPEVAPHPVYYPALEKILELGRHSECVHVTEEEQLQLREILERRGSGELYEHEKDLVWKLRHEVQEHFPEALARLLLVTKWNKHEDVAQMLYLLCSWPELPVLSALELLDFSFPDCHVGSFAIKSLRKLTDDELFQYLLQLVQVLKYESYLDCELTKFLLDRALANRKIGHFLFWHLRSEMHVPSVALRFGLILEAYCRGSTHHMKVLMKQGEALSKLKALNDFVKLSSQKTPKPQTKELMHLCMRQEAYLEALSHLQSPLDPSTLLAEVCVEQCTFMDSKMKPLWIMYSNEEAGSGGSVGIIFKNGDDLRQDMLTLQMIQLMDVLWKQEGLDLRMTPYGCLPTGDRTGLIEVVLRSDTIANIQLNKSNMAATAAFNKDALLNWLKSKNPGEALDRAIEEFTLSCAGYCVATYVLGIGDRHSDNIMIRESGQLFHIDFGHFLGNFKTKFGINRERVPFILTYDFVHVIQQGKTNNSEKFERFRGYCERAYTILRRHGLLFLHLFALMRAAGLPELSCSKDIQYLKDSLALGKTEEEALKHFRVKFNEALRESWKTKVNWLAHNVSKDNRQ
Eukaryotic translation initiation factor 4E-binding protein 1 (Homo sapiens), sequence (Q13541 whole entry): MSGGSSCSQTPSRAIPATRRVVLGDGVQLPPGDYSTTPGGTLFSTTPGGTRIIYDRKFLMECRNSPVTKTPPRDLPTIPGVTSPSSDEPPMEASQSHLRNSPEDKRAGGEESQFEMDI
RAC-alpha serine/threonine-protein kinase (Homo sapiens), sequence (P31749 whole entry): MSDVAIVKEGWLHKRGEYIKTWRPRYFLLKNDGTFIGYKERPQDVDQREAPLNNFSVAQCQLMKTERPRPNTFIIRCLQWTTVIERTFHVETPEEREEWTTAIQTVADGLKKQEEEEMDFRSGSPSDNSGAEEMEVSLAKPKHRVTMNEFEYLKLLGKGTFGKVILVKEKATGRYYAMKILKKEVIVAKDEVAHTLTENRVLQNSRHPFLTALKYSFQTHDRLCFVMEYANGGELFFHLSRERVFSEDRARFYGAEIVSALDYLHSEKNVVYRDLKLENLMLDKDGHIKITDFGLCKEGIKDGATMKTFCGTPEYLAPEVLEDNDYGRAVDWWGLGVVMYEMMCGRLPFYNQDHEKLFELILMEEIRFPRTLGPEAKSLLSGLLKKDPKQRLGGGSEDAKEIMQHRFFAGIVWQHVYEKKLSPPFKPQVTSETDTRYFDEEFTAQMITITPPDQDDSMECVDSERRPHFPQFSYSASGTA
Phosphatidylinositol 4,5-bisphosphate 3-kinase catalytic subunit alpha isoform, sequence (P42336 whole entry, canonical isoform): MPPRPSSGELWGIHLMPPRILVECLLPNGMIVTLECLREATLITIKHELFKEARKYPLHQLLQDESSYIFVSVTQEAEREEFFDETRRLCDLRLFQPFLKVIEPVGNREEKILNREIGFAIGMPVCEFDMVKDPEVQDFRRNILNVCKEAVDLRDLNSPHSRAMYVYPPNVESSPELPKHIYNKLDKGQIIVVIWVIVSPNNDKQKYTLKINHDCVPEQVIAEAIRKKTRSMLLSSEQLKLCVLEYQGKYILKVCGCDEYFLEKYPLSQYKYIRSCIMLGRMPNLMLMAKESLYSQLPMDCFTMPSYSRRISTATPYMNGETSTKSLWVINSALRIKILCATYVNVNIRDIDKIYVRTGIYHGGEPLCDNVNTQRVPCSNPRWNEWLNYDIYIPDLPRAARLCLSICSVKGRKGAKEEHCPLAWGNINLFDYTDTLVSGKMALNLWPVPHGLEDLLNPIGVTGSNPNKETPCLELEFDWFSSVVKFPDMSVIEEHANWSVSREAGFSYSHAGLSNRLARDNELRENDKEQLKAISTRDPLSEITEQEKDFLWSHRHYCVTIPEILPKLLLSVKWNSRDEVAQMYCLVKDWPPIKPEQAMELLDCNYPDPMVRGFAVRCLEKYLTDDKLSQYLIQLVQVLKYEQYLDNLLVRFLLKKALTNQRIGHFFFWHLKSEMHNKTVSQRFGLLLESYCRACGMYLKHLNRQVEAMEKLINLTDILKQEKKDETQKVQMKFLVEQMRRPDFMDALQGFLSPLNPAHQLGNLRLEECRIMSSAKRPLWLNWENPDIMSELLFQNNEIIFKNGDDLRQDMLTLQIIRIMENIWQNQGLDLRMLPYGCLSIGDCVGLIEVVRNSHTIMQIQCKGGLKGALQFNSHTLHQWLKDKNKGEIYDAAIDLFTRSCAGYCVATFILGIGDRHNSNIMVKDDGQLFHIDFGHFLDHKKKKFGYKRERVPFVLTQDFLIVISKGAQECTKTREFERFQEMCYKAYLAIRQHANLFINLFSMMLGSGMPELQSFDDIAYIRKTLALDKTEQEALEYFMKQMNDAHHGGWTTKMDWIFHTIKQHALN

For `Nc1nccn2c1c(-c1cc3cccc(Cl)c3[nH]1)nc2[C@H]1CC[C@H](C(=O)O)CC1`, the IC50 (mTORC2) was 7 nM, the IC50 [1] was 11 nM and the IC50 [2] was 190 nM. For the same compound, the inhibition [3] was “Dose-Dependent Effect”, the inhibition [4] was “Dose-Dependent Effect” and the inhibition (OVCAR-3 [5]) was “Active”. For the same compound, the inhibition (OVCAR-3 [6]) was “Active”, the concentration at 337 h [7] was 25.6 µM and the Activity (GEO) was “Active”. The inhibition (Mus musculus [8]) was “Active”, the inhibition (Mus musculus [9]) was “Active” and the inhibition (Mus musculus [10]) was “Active”. For the same compound, the Activity [11] was 12%, the Activity [12] was 48% and the Activity [13] was 48%. For the same compound, the Activity [14] was “inactive”, the Activity [15] was 54% and the Activity [16] was 50%. The Activity [17] was “Active”, the IC50 [18] was 1100 nM and the IC50 [19] was > 40000 nM. The IC50 [20] was > 40000 nM, the IC50 [21] was > 40000 nM and the inhibition [22] was > 90%. For the same compound, the inhibition [23] was “Active”.
